According to ChEMBL document CHEMBL3585281, “Antibacterial Labdane Diterpenoids from Vitex vestita” (2015):
≈ marks a conversion by molar mass, not a printed value.

What was measured:
Assay type in all cases: functional
Enterococcus hirae = experiment: Antibacterial activity against Enterococcus hirae CIP 5855 after 18 hrs by agar dilution method; settings: CIP 5855, 18 h
Procedure, shortened: (§1)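 Agar-dilution MIC against Gram-positive strains. Compounds in DMSO, geometric dilutions giving final 100−0.75 mg/L in Mueller Hinton agar. Strains grown 18 h at 37 °C in trypticase soy broth, diluted in sterile water, spotted by Steers inoculator (about 1000 UFC/spot). Plates incubated 18 h at 37 °C; DMSO blank; ofloxacin positive control. MIC = lowest concentration with no visible growth.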

Corynebacterium striatum = experiment: Antibacterial activity against Corynebacterium striatum N840 after 18 hrs by agar dilution method; settings: N840, 18 h; procedure, shortened: as §1
Bacillus cereus [1] = experiment: Antibacterial activity against Bacillus cereus N349 after 18 hrs by agar dilution method; settings: N349, 18 h; procedure, shortened: as §1
Staphylococcus aureus [2] = experiment: Antibacterial activity against Staphylococcus aureus CRBIP 2121 after 18 hrs by agar dilution method; settings: CRBIP 2121, 18 h; procedure, shortened: as §1
Enterococcus faecalis [3] = experiment: Antibacterial activity against Enterococcus faecalis N491 after 18 hrs by agar dilution method; settings: N491, 18 h; procedure, shortened: as §1
Staphylococcus aureus [4] = experiment: Antibacterial activity against Staphylococcus aureus CIP 5710 after 18 hrs by agar dilution method; settings: CIP 5710, 18 h; procedure, shortened: as §1
[5] = system: Staphylococcus epidermidis; experiment: Antibacterial activity against Staphylococcus epidermidis CIP 53124 after 18 hrs by agar dilution method; settings: CIP 53124, 18 h; procedure, shortened: as §1
Staphylococcus aureus [6] = experiment: Antibacterial activity against Staphylococcus aureus CIP 483 after 18 hrs by agar dilution method; settings: CIP 483, 18 h; procedure, shortened: as §1
Enterococcus faecalis [7] = experiment: Antibacterial activity against Enterococcus faecalis N518 after 18 hrs by agar dilution method; settings: N518, 18 h; procedure, shortened: as §1
Enterococcus faecalis [8] = experiment: Antibacterial activity against Enterococcus faecalis CIP 104676 after 18 hrs by agar dilution method; settings: CIP 104676, 18 h; procedure, shortened: as §1
Listeria monocytogenes [9] = experiment: Antibacterial activity against Listeria monocytogenes N851 after 18 hrs by agar dilution method; settings: N851, 18 h; procedure, shortened: as §1
[10] = system: Staphylococcus intermedius; experiment: Antibacterial activity against Staphylococcus intermedius N987 after 18 hrs by agar dilution method; settings: N987, 18 h; procedure, shortened: as §1
Mammaliicoccus sciuri = experiment: Antibacterial activity against Staphylococcus sciuri N993 after 18 hrs by agar dilution method; settings: N993, 18 h; procedure, shortened: as §1
Enterococcus faecium [11] = experiment: Antibacterial activity against Enterococcus faecium N490 after 18 hrs by agar dilution method; settings: N490, 18 h; procedure, shortened: as §1
Enterococcus faecium [12] = experiment: Antibacterial activity against Enterococcus faecium N733 after 18 hrs by agar dilution method; settings: N733, 18 h; procedure, shortened: as §1
Enterococcus faecalis [13] = experiment: Antibacterial activity against Enterococcus faecalis CIP 103214 after 18 hrs by agar dilution method; settings: CIP 103214, 18 h; procedure, shortened: as §1
Enterococcus faecium [14] = experiment: Antibacterial activity against Enterococcus faecium CIP 107387 after 18 hrs by agar dilution method; settings: CIP 107387, 18 h; procedure, shortened: as §1
Bacillus cereus [15] = experiment: Antibacterial activity against Bacillus cereus CIP 6624 after 18 hrs by agar dilution method; settings: CIP 6624, 18 h; procedure, shortened: as §1
Enterococcus durans = experiment: Antibacterial activity against Enterococcus durans CIP 104999 after 18 hrs by agar dilution method; settings: CIP 104999, 18 h; procedure, shortened: as §1
[16] = system: Enterococcus casseliflavus; experiment: Antibacterial activity against Enterococcus casseliflavus CIP 103018 after 18 hrs by agar dilution method; settings: CIP 103018, 18 h; procedure, shortened: as §1
Enterococcus faecalis [17] = experiment: Antibacterial activity against Enterococcus faecalis N520 after 18 hrs by agar dilution method; settings: N520, 18 h; procedure, shortened: as §1
Enterococcus gallinarum [18] = experiment: Antibacterial activity against Enterococcus gallinarum N489 after 18 hrs by agar dilution method; settings: N489, 18 h; procedure, shortened: as §1
Bacillus spizizenii = experiment: Antibacterial activity against Bacillus subtilis ATCC 6633 after 18 hrs by agar dilution method; settings: ATCC 6633, 18 h; procedure, shortened: as §1
Listeria monocytogenes [19] = experiment: Antibacterial activity against Listeria monocytogenes N783 after 18 hrs by agar dilution method; settings: N783, 18 h; procedure, shortened: as §1
Listeria monocytogenes [20] = experiment: Antibacterial activity against Listeria monocytogenes CIP 103575 after 18 hrs by agar dilution method; settings: CIP 103575, 18 h; procedure, shortened: as §1
Bacillus cereus [21] = experiment: Antibacterial activity against Bacillus cereus N190 after 18 hrs by agar dilution method; settings: N190, 18 h; procedure, shortened: as §1
Staphylococcus aureus [22] = experiment: Antibacterial activity against Staphylococcus aureus CIP 7625 after 18 hrs by agar dilution method; settings: CIP 7625, 18 h; procedure, shortened: as §1
Staphylococcus aureus [23] = experiment: Antibacterial activity against Staphylococcus aureus CIP 53154 after 18 hrs by agar dilution method; settings: CIP 53154, 18 h; procedure, shortened: as §1
Enterococcus faecium [24] = experiment: Antibacterial activity against Enterococcus faecium N507 after 18 hrs by agar dilution method; settings: N507, 18 h; procedure, shortened: as §1
Listeria innocua = experiment: Antibacterial activity against Listeria innocua E044 after 18 hrs by agar dilution method; settings: E044, 18 h; procedure, shortened: as §1
Streptococcus agalactiae = experiment: Antibacterial activity against Streptococcus agalactiae CIP 103227 after 18 hrs by agar dilution method; settings: ATCC 13813, 18 h; procedure, shortened: as §1
[25] = system: Staphylococcus haemolyticus; experiment: Antibacterial activity against Staphylococcus haemolyticus CIP 8156 after 18 hrs by agar dilution method; settings: CIP 8156, 18 h; procedure, shortened: as §1
Staphylococcus aureus [26] = experiment: Antibacterial activity against Staphylococcus aureus ATCC 9144 oxford after 18 hrs by agar dilution method; procedure, shortened: as §1
Enterococcus gallinarum [27] = experiment: Antibacterial activity against Enterococcus gallinarum CIP 105985 after 18 hrs by agar dilution method; settings: CIP 105985, 18 h; procedure, shortened: as §1
Enterococcus avium = experiment: Antibacterial activity against Enterococcus avium CIP 104053 after 18 hrs by agar dilution method; settings: CIP 104053, 18 h; procedure, shortened: as §1
[28] = system: Staphylococcus saprophyticus; experiment: Antibacterial activity against Staphylococcus saprophyticus CIP 76125 after 18 hrs by agar dilution method; settings: CIP 76125, 18 h; procedure, shortened: as §1
Enterococcus faecium [29] = experiment: Antibacterial activity against Enterococcus faecium N823 after 18 hrs by agar dilution method; settings: N823, 18 h; procedure, shortened: as §1
Staphylococcus aureus [30] = experiment: Antibacterial activity against Staphylococcus aureus ATCC 25923 after 18 hrs by agar dilution method; settings: ATCC 25923, 18 h; procedure, shortened: as §1
Staphylococcus aureus [31] = experiment: Antibacterial activity against Staphylococcus aureus CIP 53156 after 18 hrs by agar dilution method; settings: CIP 53156, 18 h; procedure, shortened: as §1
Listeria monocytogenes [32] = experiment: Antibacterial activity against Listeria monocytogenes N836 after 18 hrs by agar dilution method; settings: N836, 18 h; procedure, shortened: as §1
[33] = system: Enterococcus casseliflavus; experiment: Antibacterial activity against Enterococcus casseliflavus N487 after 18 hrs by agar dilution method; settings: N487, 18 h; procedure, shortened: as §1
Enterococcus faecium [34] = experiment: Antibacterial activity against Enterococcus faecium CIP 103014 after 18 hrs by agar dilution method; settings: CIP 103014, 18 h; procedure, shortened: as §1
[35] = system: Staphylococcus saprophyticus; experiment: Antibacterial activity against Staphylococcus saprophyticus E260 after 18 hrs by agar dilution method; settings: E260, 18 h; procedure, shortened: as §1
Enterococcus gallinarum [36] = experiment: Antibacterial activity against Enterococcus gallinarum N492 after 18 hrs by agar dilution method; settings: N492, 18 h; procedure, shortened: as §1
Bacillus cereus [37] = experiment: Antibacterial activity against Bacillus cereus N258 after 18 hrs by agar dilution method; settings: N258, 18 h; procedure, shortened: as §1
[38] = system: Staphylococcus lugdunensis; experiment: Antibacterial activity against Staphylococcus lugdunensis ATCC 43809 after 18 hrs by agar dilution method; settings: ATCC 43809, 18 h; procedure, shortened: as §1

Q: Which results are given for `CN[C@H](CC(C)C)C(=O)N[C@H]1C(=O)N[C@@H](CC(N)=O)C(=O)N[C@H]2C(=O)N[C@H]3C(=O)N[C@H](C(=O)N[C@H](C(=O)O)c4cc(O)cc(O)c4-c4cc3ccc4O)[C@H](O)c3ccc(c(Cl)c3)Oc3cc2cc(c3O[C@@H]2O[C@H](CO)[C@@H](O)[C@H](O)[C@H]2O[C@H]2C[C@](C)(N)[C@H](O)[C@H](C)O2)Oc2ccc(cc2Cl)[C@H]1O` [VANCOMYCIN]?
A: MIC (Enterococcus hirae): 0.3 µM (≈ 0.435 µg/mL); MIC (Corynebacterium striatum): 0.3 µM (≈ 0.435 µg/mL); MIC (Bacillus cereus [1]): 0.6 µM (≈ 0.87 µg/mL); MIC (Staphylococcus aureus [2]): 2.7 µM (≈ 3.91 µg/mL); MIC (Enterococcus faecalis [3]): > 86 µM; MIC (Staphylococcus aureus [4]): 0.6 µM (≈ 0.87 µg/mL); MIC [5]: 0.6 µM (≈ 0.87 µg/mL); MIC (Staphylococcus aureus [6]): 0.6 µM (≈ 0.87 µg/mL); MIC (Enterococcus faecalis [7]): 0.6 µM (≈ 0.87 µg/mL); MIC (Enterococcus faecalis [8]): 5 µM (≈ 7.25 µg/mL); MIC (Listeria monocytogenes [9]): 0.3 µM (≈ 0.435 µg/mL); MIC [10]: 0.6 µM (≈ 0.87 µg/mL); MIC (Mammaliicoccus sciuri): 0.6 µM (≈ 0.87 µg/mL); MIC (Enterococcus faecium [11]): 22 µM (≈ 31.9 µg/mL); MIC (Enterococcus faecium [12]): > 86 µM; MIC (Enterococcus faecalis [13]): 1.3 µM (≈ 1.88 µg/mL); MIC (Enterococcus faecium [14]): > 86 µM; MIC (Bacillus cereus [15]): 0.3 µM (≈ 0.435 µg/mL); MIC (Enterococcus durans): 0.3 µM (≈ 0.435 µg/mL); MIC [16]: 2.7 µM (≈ 3.91 µg/mL); MIC (Enterococcus faecalis [17]): 0.6 µM (≈ 0.87 µg/mL); MIC (Enterococcus gallinarum [18]): 5 µM (≈ 7.25 µg/mL); MIC (Bacillus spizizenii): 0.1 µM (≈ 0.145 µg/mL); MIC (Listeria monocytogenes [19]): 0.3 µM (≈ 0.435 µg/mL); MIC (Listeria monocytogenes [20]): 0.3 µM (≈ 0.435 µg/mL); MIC (Bacillus cereus [21]): 0.3 µM (≈ 0.435 µg/mL); MIC (Staphylococcus aureus [22]): 2.7 µM (≈ 3.91 µg/mL); MIC (Staphylococcus aureus [23]): 0.6 µM (≈ 0.87 µg/mL); MIC (Enterococcus faecium [24]): 0.6 µM (≈ 0.87 µg/mL); MIC (Listeria innocua): 0.3 µM (≈ 0.435 µg/mL); MIC (Streptococcus agalactiae): 0.3 µM (≈ 0.435 µg/mL); MIC [25]: 0.6 µM (≈ 0.87 µg/mL); MIC (Staphylococcus aureus [26]): 0.2 µM (≈ 0.29 µg/mL); MIC (Enterococcus gallinarum [27]): 5 µM (≈ 7.25 µg/mL); MIC (Enterococcus avium): 0.3 µM (≈ 0.435 µg/mL); MIC [28]: 0.6 µM (≈ 0.87 µg/mL); MIC (Enterococcus faecium [29]): > 86 µM; MIC (Staphylococcus aureus [30]): 0.6 µM (≈ 0.87 µg/mL); MIC (Staphylococcus aureus [31]): 0.3 µM (≈ 0.435 µg/mL); MIC (Listeria monocytogenes [32]): 0.3 µM (≈ 0.435 µg/mL); MIC [33]: 2.7 µM (≈ 3.91 µg/mL); MIC (Enterococcus faecium [34]): 0.3 µM (≈ 0.435 µg/mL); MIC [35]: 0.6 µM (≈ 0.87 µg/mL); MIC (Enterococcus gallinarum [36]): 5 µM (≈ 7.25 µg/mL); MIC (Bacillus cereus [37]): 0.3 µM (≈ 0.435 µg/mL); MIC [38]: 0.6 µM (≈ 0.87 µg/mL)
